CHT PAM = human CHT allosteric activation; Q9GZV3; CHT-expressing cells, membrane potential dye, choline EC20; active compounds read high; LV-AA mutant CHT in HEK293 cells; B-score at 10 µM; actives 0.49% (n = 310,000); AID 488977;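 active = initial fluorescence not abnormally high and integrated response B-score, plate-corrected, over 3 SD above library mean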
Target sequence (Q9GZV3 whole entry, looked up): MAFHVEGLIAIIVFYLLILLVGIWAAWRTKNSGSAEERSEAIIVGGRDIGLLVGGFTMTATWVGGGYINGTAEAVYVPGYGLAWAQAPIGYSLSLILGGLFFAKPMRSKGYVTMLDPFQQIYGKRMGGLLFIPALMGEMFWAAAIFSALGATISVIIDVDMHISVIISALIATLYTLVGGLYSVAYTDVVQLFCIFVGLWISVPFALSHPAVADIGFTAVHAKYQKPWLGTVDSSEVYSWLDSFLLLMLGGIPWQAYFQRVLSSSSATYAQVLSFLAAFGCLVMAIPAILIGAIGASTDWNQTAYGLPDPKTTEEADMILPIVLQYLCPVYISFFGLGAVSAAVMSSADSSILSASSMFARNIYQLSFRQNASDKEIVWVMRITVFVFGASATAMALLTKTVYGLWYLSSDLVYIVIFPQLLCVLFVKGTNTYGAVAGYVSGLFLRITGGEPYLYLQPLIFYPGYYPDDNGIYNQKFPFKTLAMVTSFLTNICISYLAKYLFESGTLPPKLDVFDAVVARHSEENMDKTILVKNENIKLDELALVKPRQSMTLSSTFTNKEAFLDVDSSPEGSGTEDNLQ
Rad51 HR inh = Rad51 (human) homologous recombination inhibition; Q06609; hRad51 DNA strand exchange, fluorescence dequenching; inhibition, % at 10 µM; actives 0.085% (n = 200,000); AID 1385;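 active = inhibition above 40% at the single screening dose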;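 also: 0% = DMSO control wells and 100% = blanks with heterologous ssDNA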
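material = hRad51 filaments on single-stranded DNA | timing = filaments 15 min 37 °C, then compound 30 min | signal = FRET fluorescence dequenching, excitation 485 nm, emission 520 nm | benchmarks = control wells and blank wells on each plate | evaluation = percent inhibition relative to plate controls and blanks | compound = 10 µM final, single point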
KCC2 mod = modulators of human KCC2 chloride dependent transport; Q9H2X9; actives 2.2% (n = 190,000); KCC2 cells, thallium flux FluoZin-2 fluorescence; B-score of Tl+ flux slope (higher = more flux/activation; lower = inhibition) at 10 µM;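 active = thallium flux slope and its plate-corrected score both differing from the plate sample mean at a set confidence after two filtering rounds, in either direction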;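 also: slope of fluorescence scaled to starting intensity during 10 to 20 s after thallium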
CHT inh = inhibitors of human choline transporter CHT; actives 0.86% (n = 310,000); CHT-expressing cells, membrane potential dye, choline response; active compounds read low; B-score at 10 µM; Q9GZV3;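 active = B-score over 3 SD under the library average, and starting fluorescence ratio not unusually high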;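 also: choline stimulus applied at its EC90 after an EC20 pre-addition; B-score computed on integrated fluorescence ratio after choline addition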
CHT act confirm = human CHT activation, confirmatory screen; activation, % at 10 µM; shares compounds with CHT PAM; actives 91% (n = 2,500); CHT-expressing cells, membrane potential dye fluorescence (FDSS); % of choline EC20–EC90 response window; HEK293 expressing CHT LV-AA mutant; choline added at its EC20; AID 504833;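 active = primary screen active, with duplicate mean activation above negative control mean plus 3 SD, cut at about 11% in these data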
HEK293 MP dye = counter-screen for CHT activators: effect in parental HEK293 cells; membrane potential dye fluorescence (FDSS); measured after EC20 choline addition; ratio readout change at 10 µM, hits read low; actives 62% (n = 2,500); shares compounds with CHT PAM;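 active = duplicate-averaged ratio beyond 3 SD from buffer wells, up or down, though filed actives are nearly all decreases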
The depositor's hits bear a star. The list is not random: actives were taken first. Their share in the collection is about 2.6%.

Cc1cc(C)nc(NC(=O)C(c2ccccc2)c2ccccc2)c1 was read as CHT PAM 6.86*, Rad51 HR inh -9.2, KCC2 mod -0.401, CHT inh inactive, CHT act confirm 39.9* and HEK293 MP dye -34.7*.
Clc1ccc(-c2c[n+]3c(n2-c2ccccc2)SCC3)cc1 was read as CHT PAM inactive, Rad51 HR inh 2.6, KCC2 mod 1, CHT inh inactive, CHT act confirm 43.5* and HEK293 MP dye -27.8*.
For CN(C)C1=NC[C@H](Cc2ccccc2)N1CCC1CCCC1 the results were CHT PAM inactive, CHT inh inactive, CHT act confirm 27.0* and HEK293 MP dye inactive.
`O=C(c1cc(F)ccc1F)C1CCCN(Cc2cccn2-c2ccccn2)C1` (stereo unspecified) gave CHT PAM 12.7*, Rad51 HR inh -6.9, KCC2 mod -0.34, CHT inh inactive, CHT act confirm 42.5* and HEK293 MP dye inactive.
`C/C(=N\NC(=O)C(N)=O)c1cccc([N+](=O)[O-])c1` gave CHT PAM inactive, Rad51 HR inh -1.8, KCC2 mod 1.24 and CHT inh inactive.
For O=C(Nc1ccc(S(=O)(=O)Nc2nccs2)cc1)c1nn(-c2ccc(F)cc2)ccc1=O the results were CHT PAM 6.33*, CHT inh inactive, CHT act confirm 36.5* and HEK293 MP dye -35.9*.
For Cc1ccc(-c2ccc(C(=O)Nc3ccccc3)o2)c2ccccc12 the results were CHT PAM inactive, Rad51 HR inh 0.7, KCC2 mod 0.515 and CHT inh inactive.
For Cc1ccccc1NC(=S)NNc1ncc(C(F)(F)F)cc1Cl the results were CHT PAM inactive, Rad51 HR inh -6.0, KCC2 mod 1.5 and CHT inh inactive.
For CCOc1ccc(C(C)=O)cc1CSC(=N)N the results were CHT PAM inactive, KCC2 mod -0.537, CHT inh inactive, CHT act confirm 12.6* and HEK293 MP dye -45.4*.
For O=C(NCC1CC1)[C@@H]1C[C@H]1[C@@H](NP(=O)(c1ccccc1)c1ccccc1)c1ccccc1 the results were CHT PAM inactive, Rad51 HR inh -2.9, KCC2 mod -0.35, CHT inh inactive, CHT act confirm -8.9 and HEK293 MP dye inactive.
For CCOc1ccc(C(=O)OCC(=O)NCCCc2ccccc2)cc1 the results were CHT PAM inactive and CHT inh inactive.
`C[n+]1cccc2c(Br)ccc([O-])c21` gave CHT PAM 6.42*, Rad51 HR inh 22.7, KCC2 mod -0.069, CHT inh inactive, CHT act confirm 58.0* and HEK293 MP dye -47.6*.
`COC(=O)c1cc(S(=O)(=O)NCC2CCN(CCc3cccs3)CC2)c[nH]1` gave CHT PAM inactive and CHT inh inactive.
`O=Cc1ccc(O)cc1O` gave CHT PAM inactive and CHT inh inactive.
NC(=O)c1ccc(SCC(=O)OCC(=O)NCC2CCCCC2)c([N+](=O)[O-])c1 was read as CHT PAM inactive and CHT inh inactive.
Screening COc1ccc(NC(=O)CSc2nc3ccccc3c(=O)n2CCCN2CCCCC2)c(OC)c1 returned CHT PAM 11.7*, CHT inh inactive, CHT act confirm 72.9* and HEK293 MP dye -38.5*.
`COCCn1nnnc1C(c1ccccn1)N1CCN(c2cc(Cl)ccc2C)CC1` (stereo unspecified) gave CHT PAM 7.9*, Rad51 HR inh -2.8, KCC2 mod -0.823, CHT inh inactive, CHT act confirm 15.1* and HEK293 MP dye inactive.
For COC(=O)c1cc2c(C)[nH]c(C)c2cc(C(=O)OC)c1=O the results were CHT PAM inactive, KCC2 mod 0.0634, CHT inh inactive, CHT act confirm 30.2* and HEK293 MP dye -45.4*.
`COc1ccccc1C1c2c(C)nn(-c3ccccc3)c2NC(=O)C1NC(=O)c1ccccc1` (stereo unspecified) gave CHT PAM inactive, Rad51 HR inh 3.6, KCC2 mod -0.736 and CHT inh inactive.

Screening data (PubChem BioAssay)
